This is an account of results in PubChem BioAssay AID2445 (The Scripps Research Institute Molecular Screening Center, 2010).

Hit rate of the full screen: of about 320,000 compounds, about 200 (0.062%) were called active. The sample as a whole holds a higher share of actives than the screen did. Unmarked numbers belong to inactive results.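 The calls were made as follows: active = activation above that plate's cutoff, the mean activation of tested compounds plus 3 SD (cut at about 6.6% in these data, passing the limit was not always enough); inactive = the rest.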

Oxytocin receptor (Homo sapiens), sequence (P30559 whole entry, looked up): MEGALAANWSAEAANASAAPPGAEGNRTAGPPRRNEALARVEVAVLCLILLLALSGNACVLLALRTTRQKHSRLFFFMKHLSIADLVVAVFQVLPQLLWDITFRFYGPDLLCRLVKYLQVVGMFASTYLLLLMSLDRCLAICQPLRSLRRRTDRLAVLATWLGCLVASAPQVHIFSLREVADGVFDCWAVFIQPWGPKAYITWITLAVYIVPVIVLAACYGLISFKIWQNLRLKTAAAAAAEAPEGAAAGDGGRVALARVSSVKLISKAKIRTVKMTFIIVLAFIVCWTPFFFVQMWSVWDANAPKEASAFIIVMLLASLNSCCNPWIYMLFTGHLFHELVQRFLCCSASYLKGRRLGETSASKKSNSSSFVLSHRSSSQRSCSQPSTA

In this experiment the target is Oxytocin receptor (Homo sapiens) (UniProt P30559). Description: enhancers of oxytocin-evoked OXTR calcium signal – fluorescence, CHO-OTR cells, Fluo-8 calcium, primary screen (AID 2445).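 Also: 100% uses oxytocin at 75 nM as the full agonist control.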 The settings on record: Fluo-8 calcium fluorescence, potentiator mode, at 3 µM, stronger effect = higher value, 0% = oxytocin EC15, 100% = EC100. In outline:
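Measured by – Fluo-8 calcium dye fluorescence · Test system – human OTR in CHO cells · Dosing – one concentration, 3.0 µM compound · Controls – EC15 oxytocin alone as 0%, 75 nM oxytocin as 100% · Evaluation – normalized max/min fluorescence ratio, % activation · Timing – 6 min pre-incubation, 100 s read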
Turning to `Cc1ccsc1CNn1cnnc1SCc1ccccc1F`, the activation was -4.45%.

As for `CCOC(=O)[C@H]1[C@H]2COc3cc(OC)ccc3[C@@H]2N2C(=O)N(c3ccc(Br)cc3)C(=O)[C@@]12C`, the activation was -10.7%.

`CCOc1ccccc1NC(=O)CCc1nnc2ccc(NCc3ccco3)nn12`: the activation is 0.12%.

As for `COc1ccc2[nH]c(=O)c(CN(Cc3cccnc3)S(=O)(=O)c3ccccc3F)cc2c1`, the activation is -13.1%.

With `Cc1cccc(NC(=O)Cn2c(=O)n(Cc3ccccc3)c(=O)c3c(C)c(C)sc32)c1`, the activation was -5.82%.

Take `Cc1nc2cc(NCc3cccs3)ccc2n1C`: the activation was -14.8%.

For `O=C(Nc1ccc(F)cc1)C1CCN(C(=O)c2ccc([N+](=O)[O-])cc2)CC1`, the activation was -7.48%.

In the case of `Cc1ccccc1Cn1c2ccccc2c2cnn(CC(=O)NCc3ccco3)c(=O)c21`, the activation is 1.81%.

Regarding `Cc1ccc(CNC(=O)CCN2C(=O)[C@@H]3Cc4ccccc4CN3C2=O)cc1`, the activation was -7.86%.

As to `COc1ccc([C@H]2[C@H](C(C)=O)N3N=Cc4ccccc4C3C23C(=O)OC(C)(C)OC3=O)cc1` (stereo not given in full), the activation is -5.56%.

As to `CCCCCCSc1ccc([C@@H]2[C@@H]3C(=O)N(CC)C(=O)[C@@H]3[C@]3(C(=O)OC)CCCCN23)cc1OC`, the activation is -12.2%.

In the case of `CCc1c(SCCC(=O)O)nc2ccccc2c1C`, the activation is 2.81%.

For the compound `CCCOc1ccccc1C1CC(=O)Nc2cc3c(cc21)OCO3` (stereo not given), the activation was -15.5%.

As for `CSc1cccc(NC(=O)CSc2ccccc2)c1`, the activation is -15.7%.

Regarding `C=CCOC(=O)C1=C[C@@H](c2ccc3c(c2)OCO3)C[C@@H](OCCCCO)O1`, the activation was -0.78%.

As for `O=C(COc1ncnc2c(Cl)cc(Cl)cc12)N1CCN(S(=O)(=O)c2ccccc2)CC1`, the activation was -0.15%.

`CC1(C)CC(=O)CC2(C1)NCC(c1ccccc1Cl)c1c2[nH]c2ccccc12` (stereo not given): the activation is -23.6%.

With `O=C1CCCc2nn(-c3ccccc3)nc21`, the activation was -20.3%.

Take `CC(C)(CNC(=O)CNC(=O)C1CCCCC1)N1CCOCC1`: the activation is -6.61%.

Consider `Cc1ccc(S(=O)(=O)N(C)c2ccc(OCC(=O)OCc3ccc(C#N)cc3)cc2)cc1`, for which the activation was -6.02%.

With `Cc1ccc2nc(NC(=O)C3CSC4(C)CCC(=O)N34)sc2c1` (stereo not given), the activation is -1.9%.

With `Cc1ccc(N/N=C2\COC(C)(C)CC2=O)cc1`, the activation is -4.26%.

Regarding `Cc1cccc(N=C2SC(C)CN2C(=O)CN2C(=O)NC3(CCCC3)C2=O)c1` (stereo not given), the activation was -10%.

Turning to `O=C(COc1cc(Cl)c(Cl)cc1Cl)NC(=O)NC1CCCC1`, the activation was 2.91%.

With `Cc1ccccc1-c1cc(C(=O)NCc2cccs2)n(CC2CC(c3cccnc3)=NO2)n1` (stereo not given), the activation is -4.56%.

`O=C(Nc1nc(-c2ccco2)c(-c2ccco2)s1)c1ccco1`: the activation was -4.21%.

For `CC(C)CN(C(=O)CSc1ncnc2sccc12)C1CCS(=O)(=O)C1` (stereo not given), the activation was -5.65%.

`C=CCNC(=O)c1ccc2c3n(nc2c1)-c1ccc(C)cc1CO3`: the activation is -15.6%.

`CCOC(=O)c1ccccc1NC(=O)c1c(N)n(C)c(=O)[nH]c1=O`: the activation was -5.38%.

Consider `Cc1ccc(S(=O)(=O)N(CCCN(C)C)Cc2ccc3c(c2)OCO3)cc1`, for which the activation was -1.86%.

In the case of `COc1cc(OC)c(C(=O)OC(C)C(=O)Nc2cc(C(F)(F)F)ccc2Cl)cc1OC` (stereo not given), the activation is -8.37%.

Regarding `CN1CCN(c2ccc(CNS(=O)(=O)c3cccc(F)c3)cc2)CC1`, the activation is -0.68%.

On to `Cc1c(-c2nn(C)c(=O)c3ccccc23)oc2ccc(F)cc2c1=O`, for which the activation was -8.96%.

Turning to `Cc1ccc(S(=O)(=O)NC2(C(F)(F)F)NC(=O)N(CCc3ccccc3)C2=O)cc1` (stereo not given), the activation is -18.6%.

Take `CC(C)=CCc1c(O)c(CC=C(C)C)c2occ(-c3ccc(O)cc3)c(=O)c2c1O`: the activation is -5.45%.

Turning to `Cc1cc(C)cc(N(CC(=O)NC2CCCC2)C(=O)CCC(=O)Nc2cc(C)on2)c1`, the activation was -12.7%.

On to `O=C(CSc1n[nH]c(-c2cccnc2)n1)Nc1ccc(Cl)cc1`, for which the activation is -11%.

As to `CC(C)N(Cc1ccccc1)C(=O)COC(=O)c1cnccn1`, the activation is -12.7%.

With `CCc1cc2c(SCC(=O)Nc3ncc(Cl)c(C)c3Cl)ncnc2s1`, the activation was -3.54%.

Regarding `CC1CCCC(NC(=O)CSc2nccn2C)C1C` (stereo not given), the activation is -21.1%.

Consider `Cc1ccc2c(c1)C(O)(CC(=O)c1cccc(-n3cccc3)c1)C(=O)N2` (stereo not given), for which the activation is -5.12%.

Take `CSc1nnnn1-c1c(C)cc(C)cc1C`: the activation is -1.91%.

Regarding `CCOc1ccc(CNC(=O)CCC(=O)N2CCSc3ccccc32)cc1`, the activation is -5.95%.

As for `Cc1cc(C)cc(N(CCC#N)C(=O)CN2C(=O)NC3(CCCC3)C2=O)c1`, the activation was -5.16%.

For the compound `Cc1cc(NC(=O)Nc2c[nH]c(=O)[nH]c2=O)ccc1Br`, the activation is -3.04%.

On to `COc1ccc(NC(=O)CC(NC(C)c2ccccc2)C(=O)O)cc1` (stereo not given), for which the activation is 1.93%.

As to `CC(CNC(=O)c1ccc(N)cc1)NC(=O)c1ccc(N)cc1` (stereo not given), the activation was -7.37%.

Regarding `CCCC(NC(=O)c1ccccc1)c1nc2ccccc2n1Cc1ccc(C(=O)OC)o1` (stereo not given), the activation was 4.77%.

As to `CCC(=O)N1CCN=C1SCc1ccc(F)cc1`, the activation is -4.47%.

For the compound `Cn1cccc1C(=O)N1CCc2ccccc2C1`, the activation was -4.4%.

Regarding `CCOC(=O)C1=C(N)N2C(=O)C(C)SC2=C(C(=O)OCC)C1c1cc(OC)c(OC)c(OC)c1` (stereo not given), the activation is 3.06%.

For the compound `Cc1ccc(N2C(=O)C3C(c4ccccc4)(C2=O)C3(c2ccccc2)c2ccccc2)cc1` (stereo not given), the activation was -5.54%.

On to `Cc1cccn2c(=O)nc(SCC(=O)NCc3ccccc3Cl)nc12`, for which the activation was -9.43%.

`O=C(NC(=S)Nc1ccccc1N1CCCCC1)c1ccc(F)cc1`: the activation is 25.2% (active).

On to `O=C(Nc1ccccc1C(=O)N1CCOCC1)c1ccc(Cl)cc1`, for which the activation is -4.35%.

As for `COc1ccc(C[C@H]2CN3C(=NC[C@H]3C)N2CCNC(=O)CCC2CCCCC2)cc1`, the activation is 3.05%.

Turning to `COc1ccc(NC(=O)CCNS(=O)(=O)c2ccc3c(c2)c(=O)n(C)c(=O)n3C)cc1OC`, the activation was -4.46%.

On to `Cc1nc(-c2ccc(F)cc2)c(CC(=O)N2CCN(S(=O)(=O)c3ccc(F)cc3)CC2)s1`, for which the activation was -7.74%.

For `Cc1ccc(-n2ncc3c2CC(C)(C)CC3NC(=O)CCc2cnn(C)c2)cc1` (stereo not given), the activation was -3.78%.

Turning to `CCc1ccnc(NS(=O)(=O)c2ccc3c(c2)OCCO3)c1`, the activation is -3.79%.
